Measurements from ChEMBL document CHEMBL4190302, “Antarctic Moss Biflavonoids Show High Antioxidant and Ultraviolet-Screening Activity” (J Nat Prod, 2017).

How the values were obtained:
[1] = Antioxidant activity assessed as DPPH radical scavenging activity after 30 mins under dark condition; assay type: functional
How it was run: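 Serially diluted samples were run in replicates of four, and 200 μM DPPH (concentration as added) was added. MeOH served as the negative control and rutin (820 μM) as the positive control. A row without DPPH gave the background correction. Plates were held in the dark for 30 min, then read at 517 nm. IC50 was interpolated from % scavenging versus log concentration and reported as mean ± SD.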

[2] = Ultraviolet radiation absorbing capacity of the compound at 315 to 400 nm; assay type: physicochemical; settings: 0.4 µM
[3] = Antioxidant activity assessed as DPPH radical scavenging activity after 30 mins under dark condition relative to rutin; assay type: functional

| IC50 [1] | Activity [2] | Structure (SMILES) | Activity [3] |
| --- | --- | --- | --- |
| 14400 µM | Active | COc1cc(C=O)ccc1O [VANILLIN] | – |
| 75 µM | Active | COc1cc(/C=C/C(=O)O)ccc1O [FERULATE] | – |
| 33.5 µM | Active | O=c1cc(-c2cc(O)c(O)c(-c3c(O)cc(O)c4c(=O)cc(-c5ccc(O)c(O)c5)oc34)c2)oc2cc(O)cc(O)c12 | 13% |
| 38.6 µM | – | C[C@@H]1O[C@@H](OC[C@H]2O[C@@H](Oc3c(-c4ccc(O)c(O)c4)oc4cc(O)cc(O)c4c3=O)[C@H](O)[C@@H](O)[C@@H]2O)[C@H](O)[C@H](O)[C@H]1O [RUTIN] | – |
| 128 µM | Active | O=C1CC(c2cc(O)c(O)c(-c3c(O)cc(O)c4c(=O)cc(-c5ccc(O)c(O)c5)oc34)c2)Oc2cc(O)cc(O)c21 (racemic) | – |
| 29700 µM | Active | O=C(O)/C=C/c1ccc(O)cc1 [COUMARIC ACID] | – |

| Structure (SMILES) | IC50 [1] | Activity [2] | Activity [3] |
| --- | --- | --- | --- |
| O=Cc1ccc(O)cc1 [4-HYDROXYBENZALDEHYDE] | 476000 µM | Active | – |
